In ChEMBL document CHEMBL4513216, “Probing the Open Global Health Chemical Diversity Library for Multistage-Active Starting Points for Next-Generation Antimalarials” (ACS Infect Dis, 2020):

Assay: Toxicity liver stage against HepG2, at 10uM
Format: cell-based
Set-up: test concentration 10 uM, cell line HepG2-A16-CD81EGFP
Conditions: human, HepG2-A16-CD81EGFP cells; read-out: INHIBITION
In short: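 Uninfected HepG2-A16-CD81EGFP cells, 3 × 10^3 per well, 1536-well, plated on prespotted compound at 10 μM final, parasite-free screening media added to match infected plates; puromycin 10 μM positive, DMSO 0.5% negative; run in parallel with 48 h PbLuc assay at 37 °C, 5% CO2; viability by CellTiter-Glo luminescence, normalized to controls.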

| SMILES | cytotoxicity at 10 µM [%] |
| --- | --- |
| COc1cccc2c1OCC(Cc1ccc(N)nc1C)C2 (centres undefined) | 3.29 |
| COCCOCCNC(=O)N1CCc2c(F)ccc(F)c2C1 | -2.23 |
| Cc1cccc(CN2CCO[C@H]3[C@H](Oc4ccccn4)CC[C@@H]32)n1 | -4.65 |
| CS(=O)(=O)c1cccc(C(=O)NCC2Cc3ccccc3O2)c1 (centres undefined) | -1.26 |
| CS(=O)(=O)N1CCCC1c1cccc(Cc2ccccc2F)n1 (centres undefined) | -13.2 |
| N#Cc1cccc(CN2C[C@@H](F)[C@@H](OCc3nc4cnccc4[nH]3)C2)c1 | 3.62 |
| CCc1ocnc1C(=O)N1CCOC(c2nc(C(C)C)n[nH]2)C1 (centres undefined) | 7.43 |
| CNC(=O)CN1CCOCC2(C1)CN(C(=O)CC(C)C)CCO2 (centres undefined) | 3.94 |
| COc1cc(OC)cc(C2CC(=O)Nc3c2nc2n3CCCC2)c1 (centres undefined) | -3.99 |
| CCOCCn1c(=O)n(Cc2ccc(F)cc2)c2ncc(C(=O)O)cc21 | 0.902 |
| O=C(C1CCOC1)N1C[C@H]2CN(Cc3cccc(F)c3)C(=O)[C@H]2C1 (some centres undefined) | -106 |
| N#Cc1ccccc1OCCN1CCCCC1C(=O)N1CCOCC1 (centres undefined) | -45.6 |
| c1csc(N2CCN(c3nccn4cnnc34)CC2)n1 | -5.81 |
| CCOCc1nc2c(c(N3CC=CC3)n1)CCN(CC1CC1)CC2 | -21.2 |
| Cc1nnc2n1CCN(c1nc3ccccc3o1)C2 | 3.51 |
| CCc1cnc(C)nc1N1CCC(Cc2cccc(C(=O)O)c2)C1 (centres undefined) | 2.42 |
| CCOc1ccc(Oc2cc(CN)ccn2)cc1 | 0.102 |
| CC(C)Oc1ccc2c(NC(=O)CN(C)C)nn(CC(F)(F)F)c2c1 | 1.6 |
| CC(C)(C)C(=O)N1CC[C@H]2NC(=O)N(c3ccc(F)cc3)C(=O)[C@H]21 | -1.72 |
| CC(C)N(C)C(=O)Cn1ncc(N(C)CCc2ccccc2)cc1=O | 0.562 |
| NC(=O)c1cncc(N2CCN(Cc3ccc(F)cc3Cl)CC2)n1 | 11.8 |
| c1ccc(CN2CCc3c(COCC4CC4)cncc3C2)nc1 | 2.41 |

| SMILES | cytotoxicity at 10 µM [%] |
| --- | --- |
| CNc1ncccc1CN1CCN(C)CC(C(N)=O)C1 (centres undefined) | 0.106 |
| CC(=O)Nn1c(C)cc(CN2CCCN(Cc3ccncc3)CC2)c1C | 5.63 |
| CCCn1cnc2c1CN(S(=O)(=O)c1ccc(F)cc1)[C@H](C(=O)OC)C2 | 1.2 |
| COc1ncccc1NC(=O)N(C1CC1)C(C)C(C)C (centres undefined) | 8.42 |
| N#Cc1ccc(C(=O)N2CCC3(CC2)C(=O)Nc2ccccc23)cn1 | 13.5 |
| CN(C)C(=O)c1cn[nH]c1C1(C)CCN(c2ncccn2)CC1 | 5.88 |
| c1ccc(CN2C[C@@H]3OCCN(c4ncccn4)[C@@H]3C2)nc1 | 3.86 |
| COc1cccc2c1CCN(C(=O)NCCc1nccn1C)C2 | 2.38 |
| Cc1nc(CN2C(=O)CCC23CCN(Cc2cccn2C)CC3)cs1 | 0.676 |
| CC(O)c1cn(Cc2cccc(C(F)(F)F)c2)nn1 (centres undefined) | 14.1 |
| c1cncc(O[C@H]2CC[C@H]3[C@H]2OCCN3C2CCCC2)c1 | -6.05 |
| COCCC(=O)N1CCC2(CC1)CC(c1ccccc1)CN(C1CC1)C2 (centres undefined) | -0.173 |
| CN1CC(=O)N(c2cccc(F)c2)CC12CCN(Cc1ccsc1)C2 (centres undefined) | 4.93 |
| Cc1noc([C@H]2C[C@@H]3CCN(C(=O)c4cccn4C)C[C@H]3O2)n1 | -103 |
| NCC1Cn2nnc(-c3cccc(F)c3)c2CO1 (centres undefined) | -12.1 |
| O=C(NC1CC1)c1nnn(-c2cccc(C(F)(F)F)c2)c1C1CC1 | 4.01 |
| Cc1nn(C)c2nc(NC(C)c3nnn[nH]3)sc12 (centres undefined) | -0.909 |
| Cc1cccc(NC(=O)c2sccc2C)n1 | -1.45 |
| CCN(CC(=O)NC(C)C)C(=O)C(C)(C)c1ccc2c(c1)OCCO2 | -2.79 |
| O=C(Cc1ccc2c(c1)CCO2)N1CCCC1Cn1cccn1 (centres undefined) | -149 |
| CC(C)Cn1nc(-c2ccc(C(=O)O)cc2)cc1-c1ccc(F)cc1 | 8.88 |
| CN(C)c1nc(NCCCN2CCc3ccccc32)ncc1F | 27.3 |
